The chains are these.
B1: Osa-1-4 twister ribozyme (parent)
chain: CCGCCUAACACUGCCAAUGCCGGUCCCAAGCCCGGAUAAAAGUGGAGGGGGCGG

The variants in this series derive from B1. Briefly: self-cleavage, relative activity (ratio to wild type); higher = more cleavage; co-transcriptional. The gist of the method:
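In vitro transcription at 37 °C for 2 h allowed the twister ribozyme to cleave itself as it was made. Its 54-nucleotide Oryza sativa template had been synthesised with 97 % wild-type base and 1 % of each other base at the 48 positions downstream of the cleavage site. A template-switching oligonucleotide was used for reverse transcription, followed by PCR amplification and deep sequencing. Whether reads carried upstream sequence set the cleavage status, and relative activity is the fraction cleaved normalised to wild type.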
For A39C A7C, the self-cleavage came out at 0.06.
Consider A38U G30U, for which the self-cleavage is 0.04.
For A38U G30A, the self-cleavage was 0.04.
Regarding A38U G30C, the self-cleavage turned out to be 0.04.
Regarding A38U C31U, the self-cleavage came out at 0.75.
For the variant A38U C31A, the self-cleavage came to 0.03.
For A38U C31G, the self-cleavage stood at 0.08.
The figure for A39C C14U is 0.11.
As to A39C C14A, the self-cleavage was found to be 0.08.
As for A39C C14G, the self-cleavage worked out at 0.05.
In the case of A39C C15U, the self-cleavage was 0.57.
Consider A39C C15G, for which the self-cleavage was 0.16.
A39C C15A: the self-cleavage amounted to 0.23.
For the variant A38U U37C, the self-cleavage amounted to 1.04.
For A38U U37G, the self-cleavage was found to be 1.03.
Turning to A38U U37A, the self-cleavage worked out at 1.03.
With A39C G13C the figure was 0.02; with A39C G13U, 0.03.
Regarding A39C G13A, the self-cleavage came to 0.06.
With A38U C15U, the self-cleavage is 0.21.
For A38U C15A, the self-cleavage turned out to be 0.23.
In the case of A38U C15G, the self-cleavage was 0.25.
For A39C A40G, the self-cleavage was 0.59.
On to A39C A40C, for which the self-cleavage was 0.1.
The figure for A39C A40U is 0.85; for A39C G51A it is 0.53; for A39C G51C it is 0.05.
As for A39C G51U, the self-cleavage was 0.21.
Consider A39G U12A, for which the self-cleavage was 0.69.
On to A39G U12G, for which the self-cleavage was determined as 0.28.
A39G U12C: the self-cleavage was determined as 0.19.
The figure for A39C G53A is 0.37.
The figure for A39C G53C is 0.06; for A39C G53U it is 0.12.
For the variant A39G A40C, the self-cleavage is 0.05.
With A39G A40G the figure was 0.36; with A39G A40U, 0.16.
Consider A39G G34U, for which the self-cleavage was 0.68.
A39G G34A: the self-cleavage worked out at 0.8.
The figure for A39G G34C is 0.42.
With A38U G50C, the self-cleavage was determined as 0.99.
On to A38U G50U, for which the self-cleavage turned out to be 1.01.
The figure for A38U G50A is 0.64.
Regarding A39C C26G, the self-cleavage came out at 0.07.
Turning to A39C C26A, the self-cleavage turned out to be 0.04.
The figure for A39C C26U is 0.35.
A39G C26G: the self-cleavage was 0.25.
On to A39G C26A, for which the self-cleavage is 0.06.
Turning to A39G C26U, the self-cleavage was 0.55.
The figure for A39G A8G is 0.35; for A39G A8U it is 0.17.
For A39G A8C, the self-cleavage amounted to 0.08.
For the variant A39C C32A, the self-cleavage came out at 0.08.
A39C C32U: the self-cleavage stood at 0.08.
Consider A39C C32G, for which the self-cleavage amounted to 0.1.
Take A39G G50A: the self-cleavage is 0.72.
With A39G G50C the figure was 0.84; with A39G G50U, 1.
As for A39G G19A, the self-cleavage came to 0.7.
For the variant A39G G19C, the self-cleavage was determined as 0.31.
For the variant A39G G19U, the self-cleavage is 0.26.
The figure for A39G G42U is 0.08; for A39G G42C it is 0.16; for A39G G42A it is 0.37.
For the variant A39C C33A, the self-cleavage worked out at 0.06.
As for A39C C33U, the self-cleavage worked out at 0.38.
As to A39C C33G, the self-cleavage came to 0.07.
On to A39G U18C, for which the self-cleavage worked out at 0.96.
As to A39G U18A, the self-cleavage came to 1.
Regarding A38U U43G, the self-cleavage came to 0.47.
As to A38U U43C, the self-cleavage amounted to 0.39.
For the variant A38U U43A, the self-cleavage came out at 0.95.
With A39G A7G, the self-cleavage was 0.31.
On to A39G A7C, for which the self-cleavage turned out to be 0.04.
For the variant A39G A7U, the self-cleavage was 0.08.
As to A39G G44A, the self-cleavage turned out to be 0.85.
For A39G G44C, the self-cleavage came to 0.93.
In the case of A39G G44U, the self-cleavage stood at 0.89.
For the variant A38U G48C, the self-cleavage came out at 0.08.
Consider A38U G48A, for which the self-cleavage was 0.1.
On to A38U G48U, for which the self-cleavage was 0.08.
As to A39C G30U, the self-cleavage came out at 0.03.
For A39C G30C, the self-cleavage was determined as 0.04.
As for A39C G30A, the self-cleavage came out at 0.04.
With A39G C20G the figure was 0.13; with A39G C20A, 0.91.
Turning to A39G C20U, the self-cleavage amounted to 0.96.
On to A39C C11A, for which the self-cleavage worked out at 0.26.
For the variant A39C C11U, the self-cleavage is 0.74.
For A39C C11G, the self-cleavage was found to be 0.21.
The figure for A39G G47U is 0.13.
For A39G G47C, the self-cleavage turned out to be 0.09.
In the case of A39G G47A, the self-cleavage turned out to be 0.13.
On to A39G, for which the self-cleavage worked out at 1.
As to A39C, the self-cleavage is 0.99.
A39C G35U: the self-cleavage was 0.84.
Regarding A39C G35C, the self-cleavage came out at 0.14.
For A39C G35A, the self-cleavage is 0.78.
Consider A39C U12C, for which the self-cleavage came to 0.11.
The figure for A39C U12G is 0.11; for A39C U12A it is 0.44.
For the variant A39C C27A, the self-cleavage is 0.11.
Consider A39C C27U, for which the self-cleavage was determined as 0.09.
In the case of A39C C27G, the self-cleavage turned out to be 0.06.
With A38U C25U the figure was 0.9; with A38U C25G, 0.09.
With A38U C25A the figure was 0.07; with A39C A41U, 0.96; with A39C A41G, 0.23.
Turning to A39C A41C, the self-cleavage was 0.37.
Take A39C C9A: the self-cleavage came to 0.28.
The figure for A39C C9G is 0.34.
Consider A39C C9U, for which the self-cleavage worked out at 0.55.
With A38U C26A the figure was 0.04.
Regarding A38U C26G, the self-cleavage stood at 0.09.
The figure for A38U C26U is 0.92; for A38U U18G it is 0.85; for A38U U18C it is 0.93.
Regarding A38U U18A, the self-cleavage came to 0.92.
In the case of A39G G48U, the self-cleavage was found to be 0.07.
With A39G G48C the figure was 0.08; with A39G G48A, 0.1; with A39G C52A, 0.97.
The figure for A39G C52G is 0.98; for A39G C52U it is 1.04; for A39G G45U it is 0.08.
In the case of A39G G45A, the self-cleavage was 0.13.
With A39G G45C, the self-cleavage was determined as 0.07.
In the case of A39C G50U, the self-cleavage was 1.
Take A39C G50C: the self-cleavage was found to be 0.67.
Regarding A39C G50A, the self-cleavage stood at 0.64.
A39C G48U: the self-cleavage stood at 0.05.
Consider A39C G48A, for which the self-cleavage came out at 0.06.
For the variant A39C G48C, the self-cleavage was found to be 0.05.
In the case of A39G C33G, the self-cleavage is 0.07.
As for A39G C33A, the self-cleavage amounted to 0.08.
Consider A39G C33U, for which the self-cleavage turned out to be 0.63.
Turning to A39G A41C, the self-cleavage was 0.6.
Regarding A39G A41G, the self-cleavage worked out at 0.46.
As to A39G A41U, the self-cleavage was 0.95.
For A39C C21A, the self-cleavage is 0.22.
With A39C C21U the figure was 0.97; with A39C C21G, 0.08; with A38U G42U, 0.08.
With A38U G42C, the self-cleavage was determined as 0.17.
For A38U G42A, the self-cleavage amounted to 0.6.
Take A39C G49A: the self-cleavage was found to be 0.07.
For the variant A39C G49U, the self-cleavage was 0.06.
With A39C G49C, the self-cleavage came to 0.06.
With A39C C52U the figure was 1.06.
With A39C C52A the figure was 1; with A39C C52G, 0.96; with A38U C27A, 0.14.
With A38U C27U the figure was 0.15; with A38U C27G, 0.08; with A39G C21A, 0.55.
As to A39G C21U, the self-cleavage is 1.01.
With A39G C21G the figure was 0.08.
As to A38U G53C, the self-cleavage was 0.09.
Turning to A38U G53A, the self-cleavage came out at 0.81.
In the case of A38U G53U, the self-cleavage was determined as 0.27.
On to A39G C15A, for which the self-cleavage came to 0.41.
Regarding A39G C15U, the self-cleavage came to 0.21.
For the variant A39G C15G, the self-cleavage was 0.31.
Take A39G C32A: the self-cleavage worked out at 0.08.
Take A39G C32G: the self-cleavage turned out to be 0.14.
As to A39G C32U, the self-cleavage is 0.1.

The values above are taken from the RNAGym collection of RNA variant scans (doi:10.1002/anie.201605470).
